This is an account of results in ChEMBL document CHEMBL5325455, “Daphnanes diterpenes from the latex of Hura crepitans L. and their PKCζ-dependent anti-proliferative activity on colorectal cancer cells” (Bioorg Med Chem, 2023).

The source made the active and inactive calls. The rule behind the calls is not given here.

Assay [1] concerns Caco-2. Kind of assay: Cytostatic activity against human Caco-2 cells assessed as inhibition of cell growth at 1 ug/ml incubated for 48 hrs by MTS assay relative to control. It counts as functional. The essentials: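 Caco-2 cells were seeded at 40 000/well 48 h before dosing. Compound was diluted from a 10 mg/mL DMSO stock into medium (0.125, 0.5 or 1 µg/mL final; DMSO ≤0.01%) and added in triplicate for 48 h. Viability was read by MTS absorbance at 490 nm and expressed relative to the DMSO control.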
Background: Formazan colour is commonly taken as a measure of viable cells.

Assay [2] deals with Caco-2. Kind of assay: Induction of morphological changes in human Caco-2 cells assessed as effect on cellular aggregation at 1 ug/ml preincubated for 30 mins with CRT0066854 hydrochloride followed by compound addition and measured after 48 hrs by Hoechst 3342 and phalloidin staining based confocal microscopic analysis. The settings on record: dose 1.0 µg/ml. The format is functional, cell-based. The essentials: (§1)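 CRT0066854 hydrochloride (2.5 µM) was added to Caco-2 cells 30 min before compound at 1 µg/mL. After 48 h, nuclei and actin cytoskeleton were labelled and confocal views taken with a 20X objective; duplicates from one experiment.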

The subject of assay [3] is Caco-2. Kind of assay: Induction of morphological changes in human Caco-2 cells assessed as reorganization of epithelial tissue architecture by measuring effect on actin density at 1 ug/ml preincubated for 30 mins with CRT0066854 hydrochloride followed by compound addition and measured after 48 hrs by Hoechst 3342 and phalloidin staining based confocal microscopic analysis. The format is functional, cell-based. The settings on record: dose 1.0 µg/ml. The essentials: as §1

In assay [4] the target is T1, Protein kinase C zeta type (Homo sapiens) (UniProt Q05513).
T1 sequence (whole entry): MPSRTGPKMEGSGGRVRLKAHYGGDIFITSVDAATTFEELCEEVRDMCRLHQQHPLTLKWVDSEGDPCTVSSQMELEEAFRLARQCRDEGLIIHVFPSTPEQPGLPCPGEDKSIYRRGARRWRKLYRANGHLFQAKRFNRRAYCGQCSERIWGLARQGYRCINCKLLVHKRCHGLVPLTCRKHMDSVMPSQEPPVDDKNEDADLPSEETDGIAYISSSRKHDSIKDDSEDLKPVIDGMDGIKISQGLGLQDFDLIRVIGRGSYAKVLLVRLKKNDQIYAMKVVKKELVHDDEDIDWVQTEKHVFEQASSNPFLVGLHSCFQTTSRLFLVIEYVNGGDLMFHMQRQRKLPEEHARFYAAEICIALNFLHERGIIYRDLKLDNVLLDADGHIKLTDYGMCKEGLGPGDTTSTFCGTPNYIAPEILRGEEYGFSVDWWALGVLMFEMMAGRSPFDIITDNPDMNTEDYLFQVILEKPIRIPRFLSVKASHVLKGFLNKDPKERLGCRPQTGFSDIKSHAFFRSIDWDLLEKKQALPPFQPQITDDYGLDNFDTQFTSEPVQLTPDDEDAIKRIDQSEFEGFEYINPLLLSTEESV
Kind of assay: Activation of PKCzeta in human Caco-2 cells assessed as increase in colocalization of PKCzeta and actin in dense cell aggregates at 1 ug/ml measured after 48 hrs by immunostaining analysis. The format is cell-based. As to conditions: filed as activator, dose 1.0 µg/ml. The essentials:
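Caco-2 cells were seeded at 40 000/well and treated for 48 h as in the viability assay. They were fixed in 3.7% PFA for 20 min and permeabilised in HBSS/0.5% Triton X100/1% BSA. Anti-PKCζ (1/50) or anti-PKCα (1/200) was applied overnight at 4°C, then Alexa 488 secondary for 45 min. Phalloidin and Hoechst counterstained the cells before confocal imaging; PKCα signal was quantified by immunofluorescence.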

The test system of a further assay is SARS-CoV-2. In words: Antiviral activity against SARS-CoV-2 assessed as reduction in progeny production measured 24 hrs post infection by PFU assay. The format is functional, organism-based. The settings on record: Severe acute respiratory syndrome coronavirus 2, 24 h.
The target in assay [5] is Protein kinase C delta type (Homo sapiens) (UniProt Q05655). In words: Inhibition of PKCdelta in human Caco-2 cells assessed as reduction in protein phosphorylation at Ser664 residue at 1 ug/ml preincubated for 15 mins with PKCalpha inhibitor, Go6976 followed by compound addition and measured after 48 hrs by Western blot analysis. It counts as cell-based. The settings on record: dose 1.0 µg/ml. The essentials:
(§2)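 Caco-2 cells were given 0.2 µM Gö6976 for 15 min, then compound at 1 µg/mL for 48 h. Lysates (30 µg protein) were blotted for pSer664-PKCδ and total PKCδ with actin loading control, and the pSer664/total PKCδ ratio was quantified. Data are from one experiment.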
(Immunoblotting shows a protein as a band on a membrane.)

For assay [6] the target is unchanged. In words: Inhibition of PKCdelta in human Caco-2 cells assessed as ratio of phosphorylated PKCdelta at Ser664 residue to total PKCdelta level at 1 ug/ml preincubated for 15 mins with PKCalpha inhibitor, Go6976 followed by compound addition and measured after 48 hrs by Western blot analysis (reference value: 0.94). The format is cell-based. As to conditions: dose 1.0 µg/ml. The essentials: as §2

Protein kinase C delta type (Homo sapiens), sequence (Q05655 whole entry, looked up): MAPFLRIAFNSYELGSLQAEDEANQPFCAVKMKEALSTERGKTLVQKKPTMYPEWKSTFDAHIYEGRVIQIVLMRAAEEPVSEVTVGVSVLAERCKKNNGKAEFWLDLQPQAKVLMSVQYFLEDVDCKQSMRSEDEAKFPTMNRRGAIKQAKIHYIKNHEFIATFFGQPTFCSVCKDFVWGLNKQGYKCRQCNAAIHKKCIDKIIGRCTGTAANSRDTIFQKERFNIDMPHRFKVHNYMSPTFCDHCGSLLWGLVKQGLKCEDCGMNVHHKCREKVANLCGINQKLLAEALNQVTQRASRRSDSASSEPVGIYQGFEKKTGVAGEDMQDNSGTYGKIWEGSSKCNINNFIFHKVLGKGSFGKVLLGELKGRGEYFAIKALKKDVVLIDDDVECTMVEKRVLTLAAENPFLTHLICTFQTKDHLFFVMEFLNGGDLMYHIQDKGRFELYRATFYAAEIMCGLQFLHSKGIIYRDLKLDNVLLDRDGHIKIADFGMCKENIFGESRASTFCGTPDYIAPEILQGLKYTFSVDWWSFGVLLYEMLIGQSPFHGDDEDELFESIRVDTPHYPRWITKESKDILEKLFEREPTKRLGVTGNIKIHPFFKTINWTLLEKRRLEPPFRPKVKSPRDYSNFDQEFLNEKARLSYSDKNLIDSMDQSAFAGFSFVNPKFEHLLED

Turning to `C=C(C)[C@]12C[C@@H](C)[C@@]34O[C@](/C=C/[C@@H]5O[C@H]5CCCCCCCCC)(O[C@@H]1[C@@H]3[C@@H]1O[C@]1(CO)[C@@H](O)[C@]1(O)C(=O)C(C)=C[C@H]14)O2`, the inhibition at 1 µg/mL with Caco-2 [1] turned out to be 30%. The result in the assay on Caco-2 [2] was inactive.

For the molecule `C=C(C)[C@]12C[C@@H](C)[C@@]34O[C@](/C=C/C=C/CCCCCCCCC)(O[C@@H]1[C@@H]3[C@@H]1O[C@]1(CO)[C@@H](O)[C@]1(O)C(=O)C(C)=C[C@H]14)O2`, the outcome in the assay on Caco-2 [3] was inactive. For the same molecule, in assay [4], the outcome was Active. The IC50 in the assay with SARS-CoV-2 is 64.2 µM. Moreover, the inhibition entry in assay [5] is “Active”. Further, the Ratio in assay [6] stood at 0.68.

One may read the inhibition as the percentage by which the read-out fell short of the control. One may read the IC50 as the concentration that gives 50% inhibition.
